Data: ChEMBL document CHEMBL4819005, “Design, synthesis, and in vitro and in vivo anti-angiogenesis study of a novel vascular endothelial growth factor receptor-2 (VEGFR-2) inhibitor based on 1,2,3-triazole scaffold” (Eur J Med Chem, 2021)
Calls of active or inactive are those of the source. No cut-off for these calls is given here.

Key:
[1] = target: Vascular endothelial growth factor receptor 2 (Homo sapiens, UniProt P35968); assay: Inhibition of recombinant human His-tagged VEGFR2 expressed in Baculovirus expression system using ADP-Glo as substrate measured after 30 mins in presence of ATP by ADP-Glo kinase assay
Sequence of Vascular endothelial growth factor receptor 2 (P35968 whole entry): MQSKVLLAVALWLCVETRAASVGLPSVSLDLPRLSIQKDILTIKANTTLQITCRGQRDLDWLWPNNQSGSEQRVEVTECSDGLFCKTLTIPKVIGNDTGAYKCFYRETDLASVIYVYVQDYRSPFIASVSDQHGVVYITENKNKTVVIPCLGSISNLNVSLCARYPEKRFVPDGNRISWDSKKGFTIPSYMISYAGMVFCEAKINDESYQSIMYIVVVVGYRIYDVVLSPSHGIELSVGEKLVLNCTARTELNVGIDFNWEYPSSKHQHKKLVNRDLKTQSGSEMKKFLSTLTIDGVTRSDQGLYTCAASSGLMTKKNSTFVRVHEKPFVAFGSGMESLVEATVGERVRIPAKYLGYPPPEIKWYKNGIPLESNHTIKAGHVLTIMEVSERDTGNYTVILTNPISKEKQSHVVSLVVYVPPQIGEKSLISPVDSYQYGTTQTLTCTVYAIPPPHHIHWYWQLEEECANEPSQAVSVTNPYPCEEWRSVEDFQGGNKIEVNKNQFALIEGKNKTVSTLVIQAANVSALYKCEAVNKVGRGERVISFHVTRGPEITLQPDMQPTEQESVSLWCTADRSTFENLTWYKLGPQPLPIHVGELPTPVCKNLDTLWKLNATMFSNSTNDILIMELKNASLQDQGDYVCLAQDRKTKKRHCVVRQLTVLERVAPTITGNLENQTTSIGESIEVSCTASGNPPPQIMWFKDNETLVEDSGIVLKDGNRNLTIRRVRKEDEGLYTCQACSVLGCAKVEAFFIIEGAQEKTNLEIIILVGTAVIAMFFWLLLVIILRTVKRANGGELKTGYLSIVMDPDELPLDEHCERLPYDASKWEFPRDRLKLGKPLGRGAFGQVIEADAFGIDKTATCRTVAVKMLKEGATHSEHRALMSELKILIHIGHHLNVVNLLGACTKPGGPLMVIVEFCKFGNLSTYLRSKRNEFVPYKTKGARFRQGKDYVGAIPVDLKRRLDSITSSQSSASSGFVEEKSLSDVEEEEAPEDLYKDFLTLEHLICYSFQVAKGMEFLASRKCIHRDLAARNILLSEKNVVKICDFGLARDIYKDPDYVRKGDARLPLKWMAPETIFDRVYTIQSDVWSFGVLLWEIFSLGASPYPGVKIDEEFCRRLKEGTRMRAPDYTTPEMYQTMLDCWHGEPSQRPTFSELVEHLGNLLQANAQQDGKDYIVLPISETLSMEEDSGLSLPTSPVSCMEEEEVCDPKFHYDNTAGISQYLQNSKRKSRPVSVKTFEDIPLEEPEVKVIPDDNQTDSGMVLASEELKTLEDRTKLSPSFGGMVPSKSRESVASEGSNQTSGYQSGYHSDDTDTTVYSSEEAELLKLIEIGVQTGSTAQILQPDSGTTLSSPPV

HUVEC [2] = assay: cells; details: Homo sapiens, 24 h
MKN-45 = assay: cells; details: Homo sapiens, MKN-45, 24 h
HT-29 = assay: cells; details: Homo sapiens, HT-29, 24 h
Danio rerio [3] = species on record: Danio rerio; details: dose 40.0 mg/L, time 24.0 hrs
Danio rerio [4] = species on record: Danio rerio; details: dose 20.0 mg/L, time 24.0 hrs
HUVEC [5] = assay: Anti-angiogenesis activity against HUVEC cells assessed as inhibition of cell migration measured after 24 hrs by Transwell assay; format: functional, cell-based; details: Homo sapiens, dose 0.2-0.8 µM
Summary of the method: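 HUVECs pretreated 24 h in serum-free DMEM with 0, 0.2, 0.4 or 0.8 μM compound, then counted. 1×10^4 cells placed in upper transwell chamber (8 µm pores), lower chamber DMEM with 20% serum. After 24 h, filters fixed in methanol and stained with 0.1% crystal violet. Migrated cells on lower surface counted by microscopy.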

HUVEC [6] = assay: Anti-angiogenesis activity against HUVEC cells assessed as inhibition of tube formation at 0.2 to 0.8 uM measured after 6 hrs by microscopic method; format: functional, cell-based; details: Homo sapiens, dose 0.2-0.8 µM
Summary of the method: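 HUVECs exposed to 0, 0.2, 0.4 or 0.8 μM compound, then collected. 1×10⁴ cells seeded on Matrigel and cultured 6 h. Tubes photographed under microscope and total tube length quantified.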

SMILES	IC50 [1] [nM]	IC50 (MKN-45) [µM]	IC50 (HT-29) [µM]	IC50 (HUVEC [2]) [µM]	inhibition (Danio rerio [3])	inhibition (Danio rerio [4])	Activity (HUVEC [5])	Activity (HUVEC [6])
N#Cc1cccc(-n2cc(-c3ccc(/C=C4\C(=O)Nc5ccccc54)cc3)nn2)c1	> 200	> 20	> 20	> 20				
N#Cc1ccc(-n2cc(-c3ccc(C=C4C(=O)Nc5ccc(F)cc54)cc3)nn2)cc1	190	> 20	> 20	> 20				
O=C1Nc2ccc(F)cc2/C1=C/c1ccc(-c2cn(-c3ccc(F)cc3)nn2)cc1	192	> 20	> 20	> 20				
O=C1Nc2ccccc2/C1=C/c1ccc(-c2cn(-c3ccc(F)cc3)nn2)cc1	198	16.7	17.7	14.7				
O=C1Nc2ccccc2/C1=C/c1ccc(-c2cn(-c3cccc(F)c3)nn2)cc1	> 200	> 20	> 20	> 20				
O=C1Nc2ccccc2/C1=C/c1ccc(-c2cn(-c3ccc(Cl)cc3)nn2)cc1	163	16.2	14	18.2				
O=C1Nc2ccccc2/C1=C/c1ccc(-c2cn(-c3ccccc3Cl)nn2)cc1	> 200	> 20	> 20	> 20				
O=C1Nc2ccc(F)cc2/C1=C/c1ccc(-c2cn(-c3ccc(Cl)c(C(F)(F)F)c3)nn2)cc1	169	> 20	16.5	> 20				
O=C1Nc2ccccc2/C1=C/c1ccc(-c2cn(-c3cccc(Cl)c3)nn2)cc1	> 200	> 20	> 20	> 20				
N#Cc1ccc(-n2cc(-c3ccc(C=C4C(=O)Nc5ccccc54)cc3)nn2)cc1	179	> 20	15.8	> 20				
N#Cc1cccc(-n2cc(-c3ccc(/C=C4\C(=O)Nc5ccc(F)cc54)cc3)nn2)c1	193	> 20	> 20	> 20				
Cc1ccc(-n2cc(-c3ccc(/C=C4\C(=O)Nc5ccc(F)cc54)cc3)nn2)cc1		34.6	3.98	13.8				

Continued by falling IC50 (MKN-45), values first:

IC50 [1] [nM]	IC50 (MKN-45) [µM]	IC50 (HT-29) [µM]	SMILES	IC50 (HUVEC [2]) [µM]	inhibition (Danio rerio [3])	inhibition (Danio rerio [4])	Activity (HUVEC [5])	Activity (HUVEC [6])
170	15.8	11.2	O=C1Nc2ccc(F)cc2C1=Cc1ccc(-c2cn(-c3ccc(Cl)cc3)nn2)cc1	19.6				
187	15.2	14	N#Cc1ccccc1-n1cc(-c2ccc(C=C3C(=O)Nc4ccc(F)cc43)cc2)nn1	> 20				
169	14.6	14.4	N#Cc1ccccc1-n1cc(-c2ccc(/C=C3\C(=O)Nc4ccccc43)cc2)nn1	19.7				
186	14.1	10.5	O=C1Nc2ccc(F)cc2/C1=C/c1ccc(-c2cn(-c3cccc(Cl)c3)nn2)cc1	19.4				
115	12.5	10.5	O=C1Nc2ccccc2/C1=C/c1ccc(-c2cn(-c3ccccc3F)nn2)cc1	19.3				
	11.6	7.07	O=C1Nc2ccccc2/C1=C/c1ccc(-c2cn(-c3ccccc3)nn2)cc1	12.7				
	11.1	8.12	O=C1Nc2ccc(F)cc2C1=Cc1ccc(-c2cn(-c3ccccc3)nn2)cc1	13.7				
111	9.77	8.71	Cc1ccccc1-n1cc(-c2ccc(/C=C3\C(=O)Nc4ccccc43)cc2)nn1	14.7				
	9.25	10.3	CCN(CC)CCNC(=O)c1c(C)[nH]c(/C=C2\C(=O)Nc3ccc(F)cc32)c1C [SUNITINIB]	6.37				
108	8.89	9.67	O=C1Nc2ccccc2/C1=C/c1ccc(-c2cn(-c3ccc(Cl)c(C(F)(F)F)c3)nn2)cc1	> 20				
140	8.51	8.98	O=C1Nc2ccc(F)cc2/C1=C/c1ccc(-c2cn(-c3ccccc3F)nn2)cc1	14.4				
171	8.19	13	O=C1Nc2ccc(F)cc2/C1=C/c1ccc(-c2cn(-c3cccc(F)c3)nn2)cc1	17.2				
120	7.54	5.95	O=C1Nc2ccc(F)cc2/C1=C/c1ccc(-c2cn(-c3ccccc3Cl)nn2)cc1	18.2				
	7.21	5.87	Cc1ccccc1-n1cc(-c2ccc(C=C3C(=O)Nc4ccc(F)cc43)cc2)nn1	8.63				
	6.81	7.32	Cc1cccc(-n2cc(-c3ccc(/C=C4\C(=O)Nc5ccc(F)cc54)cc3)nn2)c1	9.88				
	4.69	3.94	Cc1cccc(-n2cc(-c3ccc(/C=C4\C(=O)Nc5ccccc54)cc3)nn2)c1	13.7				
	1.92	1.61	Cc1ccc(-n2cc(-c3ccc(/C=C4\C(=O)Nc5ccccc54)cc3)nn2)cc1	7.94	Active	Active	Dose-Dependent Effect	Dose-Dependent Effect
